PMC8501901 (Proceedings of the National Academy of Sciences of the …, 2021)
Where a SMILES comes first, the peptide text is derived from it. Where no end group is shown, it is not given here. The star is where a group is joined. Myristoyl = CCCCCCCCCCCCCC(=O)*

Tests used:
PKCη = PKCη (Homo sapiens, UniProt P24723); assay: In vitro kinase assay, immunoprecipitated PKC, MBP substrate, γ-[32P]ATP; assay type: biochemical; conditions: for inhibition of kinase activity of PKCη: even at 10 μΜ peptide, MBP substrate
Procedure, shortened: (§1)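 Novel PKC isoforms were HA-tagged, expressed in HEK-293T and pulled down with anti-HA beads (100 μg lysate). Reaction 30 min at 32 °C; 32P-MBP read by autoradiography and normalized via HA/MBP immunoblots. Means of three independent experiments.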

PKCδ = PKCδ (Homo sapiens, UniProt Q05655); assay: as above; assay type: biochemical
Procedure, shortened: as §1

PKCθ = PKCθ (Homo sapiens, UniProt Q04759); assay: as above; assay type: biochemical
Procedure, shortened: as §1

PKCε = biological target: T1, PKCε (Homo sapiens, UniProt Q02156); assay: as above; assay type: biochemical
T1 sequence (Q02156 1-737): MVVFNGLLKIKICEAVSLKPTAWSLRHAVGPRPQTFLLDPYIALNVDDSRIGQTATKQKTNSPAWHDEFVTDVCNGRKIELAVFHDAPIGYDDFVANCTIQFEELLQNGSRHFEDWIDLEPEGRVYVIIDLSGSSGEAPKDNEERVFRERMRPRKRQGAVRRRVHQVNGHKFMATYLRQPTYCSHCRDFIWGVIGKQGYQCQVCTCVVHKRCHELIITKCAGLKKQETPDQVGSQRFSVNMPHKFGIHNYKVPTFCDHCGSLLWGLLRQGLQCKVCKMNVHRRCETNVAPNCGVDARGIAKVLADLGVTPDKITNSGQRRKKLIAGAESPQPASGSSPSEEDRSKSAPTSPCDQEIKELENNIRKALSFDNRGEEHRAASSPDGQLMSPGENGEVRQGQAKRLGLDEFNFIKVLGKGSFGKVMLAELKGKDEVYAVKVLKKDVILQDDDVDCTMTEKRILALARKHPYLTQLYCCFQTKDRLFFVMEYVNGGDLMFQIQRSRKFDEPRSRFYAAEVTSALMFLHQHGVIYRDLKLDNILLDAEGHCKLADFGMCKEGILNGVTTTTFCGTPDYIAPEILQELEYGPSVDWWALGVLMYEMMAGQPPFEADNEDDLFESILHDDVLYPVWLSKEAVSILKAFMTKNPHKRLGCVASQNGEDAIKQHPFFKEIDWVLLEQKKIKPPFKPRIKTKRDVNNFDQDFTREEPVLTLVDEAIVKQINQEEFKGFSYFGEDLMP
Procedure, shortened: as §1

PKC-α = assay: In vitro kinase assay, immunoprecipitated PKC, MBP substrate, γ-[32P]ATP; assay type: biochemical; conditions: PMA and CaCl2
Procedure, shortened: (§2)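 HA-tagged classical PKC was overexpressed in HEK-293T, and lysate (100 μg) was immunoprecipitated with immobilized anti-HA. Incubated 30 min, 32 °C. 32P-MBP detected by SDS-PAGE/autoradiography; HA and MBP then immunoblotted and band signals quantified.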

PKC-γ = assay: as above; assay type: biochemical; conditions: PMA and CaCl2
Procedure, shortened: as §2

PKC-ζ = assay: In vitro kinase assay, immunoprecipitated PKC, MBP substrate, γ-[32P]ATP; assay type: biochemical
Procedure, shortened: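 Atypical isoform, HA-tagged and overexpressed in HEK-293T; anti-HA immunoprecipitate from 100 μg lysate. Autoradiography of 32P-MBP after SDS-PAGE, with anti-HA and anti-MBP immunoblots for quantification.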

[1] = tested on: MCF-7 breast cancer cells; assay: Cell viability; assay type: cell-based, human; conditions: XTT; peptide concentration 10 μM; three independent experiments
Procedure, shortened: (§3)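 Cells seeded at 5 × 10^3/well and grown 16 to 24 h. N-terminally myristoylated peptides were added in serum-free medium for 4 h, then serum was replenished for 24 h. XTT absorbance was read and converted to cell number with a per-line standard curve (1.25 to 20 × 10^3 cells plated, assayed after 24 h). At least three repeats, each in triplicate.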

[2] = tested on: MDA-MB-231 breast cancer cells; assay: Cell viability; assay type: cell-based, human; conditions: XTT; peptide concentration 10 μM; three independent experiments
Procedure, shortened: as §3

[3] = tested on: U251 MG glioblastoma cancer cells; assay: Cell viability; assay type: cell-based, human; conditions: XTT; peptide concentration 10 μM; three independent experiments
Procedure, shortened: as §3

[4] = tested on: nontransformed MCF10A cells; assay: Cell viability; assay type: cell-based, human; conditions: XTT; peptide concentration 10 μM; three independent experiments
Procedure, shortened: as §3

MCF-7 cells [5] = assay: Cell death with etoposide-induced DNA damage; assay type: cell-based, human; conditions: uPEP2 2 μM followed by etoposide 50 μM for 48 h, means of at least three experiments
MCF-7 cells [6] = assay: Western blot of DNA damage response markers and PKC-η after etoposide; assay type: cell-based, human; conditions: peptide 2 μM, etoposide 50 μM
Procedure, shortened: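 MCF-7 treated with peptides (2 μM), then etoposide (50 μM). Lysed 30 min after etoposide addition, then Western blot with specific antibodies for phospho-γ-H2AX, Chk1, Chk2, ATM and ATR; Hsp90 and β-actin as loading controls. A non-myristoylated, cell-impermeant peptide served as control. Three independent experiments.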

[7] = tested on: PKC-η (Ser675, Thr655) in MCF-7 cells; assay: Western blot of PKC-η priming-site phosphorylation; assay type: cell-based, human; conditions: peptide 10 μM for 4 h, with/without MG132 10 μM, immunoblot
MDA-MB-231 tumors [8] = assay: MDA-MB-231 orthotopic breast cancer xenograft in NSG mice; assay type: in vivo
MDA-MB-231 tumors [9] = assay: MDA-MB-231 orthotopic breast cancer xenograft in NOD-SCID mice; assay type: in vivo; conditions: 10 mg/kg intratumor on alternate days; four mice
Procedure, shortened: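 Female 6–8-wk-old NOD-SCID mice received 4 × 10^6 MDA-MB-231-Luc cells in 100 μL PBS into the mammary fat pad. At ~100 mm3, mice were randomized to PBS, a non-myristoylated control peptide, or test peptide (10 mg/kg), given intratumorally on alternate days. Caliper measurements three times weekly; V = (W2 × L)/2. Endpoint at ~2,000 mm3.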

PKC-η = assay: Kinase assay with the peptide as substrate; assay type: biochemical; conditions: γ-ATP
PKC-ε = assay: Kinase assay with the peptide as substrate; assay type: biochemical; conditions: γ-ATP

PKCη, sequence (P24723 whole entry, canonical isoform): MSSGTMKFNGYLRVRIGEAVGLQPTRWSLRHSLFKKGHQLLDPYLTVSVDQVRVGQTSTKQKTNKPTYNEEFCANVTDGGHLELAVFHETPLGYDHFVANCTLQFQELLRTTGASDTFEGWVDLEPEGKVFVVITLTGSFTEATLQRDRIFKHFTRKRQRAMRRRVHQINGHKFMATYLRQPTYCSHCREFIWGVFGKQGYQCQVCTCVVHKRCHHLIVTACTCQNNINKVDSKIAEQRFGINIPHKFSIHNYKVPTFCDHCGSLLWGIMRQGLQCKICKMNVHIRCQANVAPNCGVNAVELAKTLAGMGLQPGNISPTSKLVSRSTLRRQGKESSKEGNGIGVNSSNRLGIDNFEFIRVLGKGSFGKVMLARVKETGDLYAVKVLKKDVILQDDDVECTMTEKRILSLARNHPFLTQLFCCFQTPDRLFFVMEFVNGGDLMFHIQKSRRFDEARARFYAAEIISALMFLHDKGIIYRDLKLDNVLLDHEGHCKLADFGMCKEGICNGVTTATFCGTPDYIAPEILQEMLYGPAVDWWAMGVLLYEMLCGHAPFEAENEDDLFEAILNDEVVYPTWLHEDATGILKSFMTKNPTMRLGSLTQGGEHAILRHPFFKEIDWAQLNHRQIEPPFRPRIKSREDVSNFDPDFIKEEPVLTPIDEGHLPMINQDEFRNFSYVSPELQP
PKCθ, sequence (Q04759 whole entry): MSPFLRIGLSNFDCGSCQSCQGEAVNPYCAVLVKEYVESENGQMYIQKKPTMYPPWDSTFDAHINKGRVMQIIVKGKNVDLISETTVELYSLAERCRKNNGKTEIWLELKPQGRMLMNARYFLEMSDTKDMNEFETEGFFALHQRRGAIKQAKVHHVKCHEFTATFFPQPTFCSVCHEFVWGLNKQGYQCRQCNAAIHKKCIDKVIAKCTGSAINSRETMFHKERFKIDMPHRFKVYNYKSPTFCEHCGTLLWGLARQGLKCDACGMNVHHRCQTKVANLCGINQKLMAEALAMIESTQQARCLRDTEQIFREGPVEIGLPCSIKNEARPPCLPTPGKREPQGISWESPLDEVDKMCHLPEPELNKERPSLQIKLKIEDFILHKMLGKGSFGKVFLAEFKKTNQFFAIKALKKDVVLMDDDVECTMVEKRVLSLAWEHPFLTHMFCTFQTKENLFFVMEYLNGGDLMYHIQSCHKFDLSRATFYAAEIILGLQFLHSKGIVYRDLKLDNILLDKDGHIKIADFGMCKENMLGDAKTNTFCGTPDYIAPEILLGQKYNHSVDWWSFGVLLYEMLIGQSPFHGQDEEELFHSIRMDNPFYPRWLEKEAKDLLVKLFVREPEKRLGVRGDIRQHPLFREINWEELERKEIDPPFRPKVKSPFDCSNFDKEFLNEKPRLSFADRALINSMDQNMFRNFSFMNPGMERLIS
PKCδ, sequence (Q05655 whole entry): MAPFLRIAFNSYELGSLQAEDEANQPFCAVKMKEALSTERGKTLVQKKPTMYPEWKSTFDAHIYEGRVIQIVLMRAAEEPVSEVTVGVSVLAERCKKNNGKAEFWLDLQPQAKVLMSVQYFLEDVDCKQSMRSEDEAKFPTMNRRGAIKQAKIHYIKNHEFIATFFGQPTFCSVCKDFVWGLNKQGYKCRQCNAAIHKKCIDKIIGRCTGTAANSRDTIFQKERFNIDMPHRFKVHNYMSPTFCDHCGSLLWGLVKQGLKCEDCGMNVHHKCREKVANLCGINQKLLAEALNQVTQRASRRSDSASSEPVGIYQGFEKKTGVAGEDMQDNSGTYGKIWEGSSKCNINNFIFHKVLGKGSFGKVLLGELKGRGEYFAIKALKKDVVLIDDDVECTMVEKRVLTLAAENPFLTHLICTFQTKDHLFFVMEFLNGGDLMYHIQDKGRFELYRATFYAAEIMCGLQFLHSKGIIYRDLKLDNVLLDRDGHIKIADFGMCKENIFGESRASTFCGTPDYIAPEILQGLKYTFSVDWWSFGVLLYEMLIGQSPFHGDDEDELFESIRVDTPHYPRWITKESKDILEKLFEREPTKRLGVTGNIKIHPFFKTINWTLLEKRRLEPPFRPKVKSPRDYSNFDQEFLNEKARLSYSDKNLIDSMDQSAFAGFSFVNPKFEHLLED

`CCCCCCCCCCCCCC(=O)N[C@@H](CCSC)C(=O)N[C@@H](C)C(=O)N[C@@H](CO)C(=O)N[C@@H](CCCNC(=N)N)C(=O)NCC(=O)N[C@@H](C)C(=O)N[C@@H](CC(C)C)C(=O)N[C@@H](CCCNC(=N)N)C(=O)N[C@@H](CCCNC(=N)N)C(=O)N[C@@H](CS)C(=O)N[C@@H](CC(C)C)C(=O)N[C@@H](CO)C(=O)N1CCC[C@H]1C(=O)NCC(=O)N[C@@H](CC(C)C)C(=O)N1CCC[C@H]1C(=O)N[C@@H](CCCNC(=N)N)C(=O)N[C@@H](CC(C)C)C(=O)N[C@@H](CC(C)C)C(=O)N[C@@H](Cc1c[nH]cn1)C(=O)N[C@@H](CC(C)C)C(=O)N[C@@H](CO)C(=O)N[C@@H](CCCNC(=N)N)C(=O)NCC(=O)N[C@@H](CC(C)C)C(=O)N[C@@H](C)C(N)=O` [uPEP2] (Myristoyl-MASRGALRRCLSPGLPRLLHLSRGLA-NH2) was tested, and the IC50 (PKCη) was about 2000 nM, the IC50 (PKCδ) was about 2000 nM and the IC50 (PKCθ) was about 2000 nM. For the same molecule, the IC50 (PKCε) was about 2000 nM, the “effect on kinase activity of PKC-α (classical)” value (PKC-α) was “did not affect” and the “effect on kinase activity of PKC-γ (classical)” value (PKC-γ) was “did not affect”. The “effect on kinase activity of PKC-ζ (atypical)” value (PKC-ζ) was “did not affect”, the “cell viability of MCF-7” value [1] was “reduces cell viability” and the “cell viability of MDA-MB-231” value [2] was “reduces cell viability”. The “cell viability of U251 MG” value [3] was “reduces cell viability”, the “cell viability of MCF10A” value [4] was “did not affect” and the “cell death in the presence of both agents (uPEP2 and etoposide)” value (MCF-7 cells [5]) was 95 to 100%. For the same molecule, the “PKC-η protein in etoposide-treated cells” value (MCF-7 cells [6]) was “enhanced degradation”, the “etoposide-promoted phosphorylation of ATM, ATR, Chk1 and Chk2” value (MCF-7 cells [6]; lysis 30 min after etoposide) was “markedly decreased” and the “phosphorylation of γ-H2AX upon etoposide” value (MCF-7 cells [6]; lysis 30 min after etoposide) was “markedly increased”. The “phosphorylation of PKC-η priming sites Ser675 and Thr655” value [7] was “diminished”, the “breast tumor mass, NSG mice” value (MDA-MB-231 tumors [8]; 10 mg/kg intratumor on alternate days, five animals/group) was “significantly attenuates” and the “growth (volume) of MDA-MB-231 tumors in NSG mice” value (MDA-MB-231 tumors [8]; 10 mg/kg intratumor on alternate days, five mice/group) was “inhibited the growth”. The “expression levels of classical PKC-α, PKC-γ and atypical PKC-ζ in tumors” value (MDA-MB-231 tumors [8]; immunoblot of tumor extracts) was “not affected”, the “protein levels of novel PKC-η and PKC-ε in tumors” value (MDA-MB-231 tumors [8]; immunoblot of tumor extracts, NSG and NOD-SCID mice) was “lower protein levels” and the “phosphorylation of PKC substrates in tumors” value (MDA-MB-231 tumors [8]; phospho-(Ser) PKC substrate antibody, tumors grown in NSG or NOD-SCID mice) was “lower”. For the same molecule, the “apoptosis in tumors (TUNEL assay)” value (MDA-MB-231 tumors [8]; tumor tissue slides at end of experiment) was “increased apoptosis” and the “growth (volume) of MDA-MB-231 tumors in NOD-SCID mice” value (MDA-MB-231 tumors [9]) was “inhibited the growth”.
With “Myr-MASRGS/TLRRCLSPGLPRLLHLSRGLA [uPEP2[A6S]]” the “phosphorylation of the peptide as substrate of PKC-η” value (PKC-η) was “excellent substrate” and the “phosphorylation of the peptide as substrate of PKC-ε” value (PKC-ε) was “excellent substrate”.
“Myristoyl-CLSPGLPRLLHLSRGLA [uPEP2(10–26)]” was tested, and the “inhibition of kinase activity of PKCη” value (PKCη) was “weak inhibitory effects”.
For “Myristoyl-MASRGALRRCLSPGLPR [uPEP2(1–17)]”, the “cell viability of MDA-MB-231” value [2] was “partial inhibition”.
With Myristoyl-MLLHLSRGLA [uPEP2(18–26)] the “cell viability of MCF-7” value [1] was “less effective”, the “cell viability of MDA-MB-231” value [2] was “less effective” and the “cell viability of U251 MG” value [3] was “less effective”.
In the case of “Myristoyl-TRKRQRAMRRVHQING [η-PS, reference compound]”, the “inhibition of kinase activity of PKCη” value (PKCη) is reported as “weak inhibitory effects”, the “cell viability of MCF-7” value [1] is reported as “less effective” and the “cell viability of MDA-MB-231” value [2] is reported as “less effective”. The “cell viability of U251 MG” value [3] was “less effective”.
